Results collected from several papers.
Compare with care: the assays were run in different laboratories.
Target: Casein kinase I isoform epsilon (CSNK1E, Homo sapiens, UniProt P49674)

CCCCC(=O)Nc1ccc(-c2ccc3ncn(CCC)c(=O)c3c2)cn1 — remaining binding (binding, competition with immobilised ligand; 0.5 µM): 82%
C=CC(=O)N1CCC[C@@H](n2nc(-c3ccc(Oc4ccccc4)cc3)c3c(N)ncnc32)C1 — inhibition (enzyme activity, inhibitor; 1 µM): 65%
CN1CCN(C(=O)c2ccc(NC(=O)Nc3ccc(N(C)c4ccnc(Nc5ccc(CS(C)(=O)=O)cc5)n4)cc3)cc2)CC1 — remaining binding (binding, competition with immobilised ligand; 1 µM): 75%
CO[C@@H]1[C@H](N(C)C(=O)c2ccccc2)C[C@H]2O[C@]1(C)n1c3ccccc3c3c4c(c5c6ccccc6n2c5c31)C(=O)NC4 — inhibition (enzyme activity, inhibitor; 1 µM): 0%
Cc1ccc(NC(=O)c2ccnc(C(F)(F)F)c2)cc1-c1cc(OCCO)nc(N2CCOCC2)c1 — remaining binding (binding, competition with immobilised ligand; 1 µM): 100%
C#Cc1cc(-c2cc(Nc3nc(N[C@@H](C)c4ccc(F)cn4)ncc3Cl)n[nH]2)ccc1C=O — inhibition (enzyme activity, inhibitor; 0.2 µM): 4.66%
CC(=O)ON=C1C=CC(=C(C#N)c2ccccc2)C=C1 — activity vs control (enzyme activity, inhibitor, ADP detection; 20 µM): 60%
C1=C/COCc2cc(ccc2OCCN2CCCC2)Nc2nccc(n2)-c2cccc(c2)COC/1 — remaining binding (binding; 0.1 µM): 99%
